Most compounds without a hit are left out; they make up all but 1.6% or so of the library.
TPT1 inh: Candida albicans TPT1 enzyme inhibitors, primary screen, biochemical, fluorescence polarization; tRNA 2'-phosphotransferase TPT1 (Candida albicans SC5314); recombinant caTPT1, FP RNA substrate dephosphorylation; inhibition, % at 5 µM; 300,000 compounds, 0.81% hits; AID 1962, 2009;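 active means inhibition above the mean of all tested compounds plus 3 SD, set per screening campaign, cut at about 24% in these data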
SENP1 FRET inh: human SENP1 catalytic domain inhibitors, primary screen, biochemical, FRET, uHTS | recombinant SENP1 catalytic domain, CyPet-SUMO1-YPet FRET cleavage | 360,000 compounds, 0.21% hits | inhibition, % at 10 µM | AID 624204, 2012;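 active means inhibition at least 30% at 10 µM, raw YFP signal under a set limit, fluorescence ratio 0.5 to 1.5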
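System: Recombinant human SENP1 catalytic domain, His6-tagged | Incubation: Enzyme reaction for 50 min at room temperature, dark | Medium: Tris pH 8 with BME, BSA, NP40 and catalase | Also added: 25 nM SUMO1 FRET substrate | Compound: 10 µM single point, 0.5% DMSO | Measured by: FRET fluorescence in CFP and YFP emission channels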
CSN inh: inhibitors of CSN-mediated cullin deneddylation, primary screen, biochemical, fluorescence polarization, uHTS; COP9 signalosome complex subunit 5 (Homo sapiens), Q92905; Purified CSN, SCF-Nedd8-OG deneddylation; inhibition, % at 12.5 µM; 360,000 compounds, 0.38% hits; AID 651999, 2013;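 active means pattern-corrected inhibition above about 35%, with an unprinted fluorescence ratio check between 0.5 and 1.5, limit read from the data, passing the limit was not always enough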
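test system = HEK293T-derived human Csn5 enzyme | amount = 0.24 nM Csn5 enzyme, final concentration | medium = Tris/NaCl/DTT buffer, pH 7.5 | schedule = 90 min reaction at room temperature | signal = FP | evaluation = inhibition of Csn5 cleavage, % | compound dosing = single dose of 12.5 µM compound with 0.25% DMSO | probe or stimulus = 10 nM SCFSkp2-Nedd8OG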
HNF4A DNA FP: change in binding of human HNF4A to DNA, primary screen, biochemical, fluorescence polarization, FITC-DNA. AID 1224865, 2016. 1 h. activity change, % at 10 µM. Hepatocyte nuclear factor 4-alpha (Homo sapiens), P41235. 360,000 compounds, 0.3% hits; in the data active means activity change above about 30%, passing the limit was not always enough
Rpn11 inh: Rpn11 (PSMD14) deubiquitinase inhibitors, primary screen, biochemical, fluorescence polarization, uHTS; 26S proteasome non-ATPase regulatory subunit 14 (Homo sapiens), O00487; 360,000 compounds, 0.59% hits; AID 588493, 2011; human 26S proteasome, Ub4-pepOG fluorescence polarization; 20S core pre-blocked with epoxomicin; inhibition, % at 20 µM;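 active means inhibition at 20 µM, scaled to each plate's controls, above about 33%, limit read from the data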
Target sequence (O00487 whole entry, looked up): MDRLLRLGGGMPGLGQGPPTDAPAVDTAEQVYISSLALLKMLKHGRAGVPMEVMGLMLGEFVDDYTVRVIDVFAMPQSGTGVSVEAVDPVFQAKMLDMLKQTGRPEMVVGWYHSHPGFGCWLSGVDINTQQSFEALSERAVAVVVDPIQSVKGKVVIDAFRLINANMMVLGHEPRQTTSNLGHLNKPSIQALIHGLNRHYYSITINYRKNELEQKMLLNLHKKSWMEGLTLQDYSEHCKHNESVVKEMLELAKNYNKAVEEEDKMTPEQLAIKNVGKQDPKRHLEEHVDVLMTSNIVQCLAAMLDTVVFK
SENP1 inh conf: human SENP1 catalytic domain inhibitors, confirmation, biochemical, FRET endpoint, single concentration; inhibition, % at 10 µM; 520 compounds, 34% hits; AID 651678, 2012; shares compounds with SENP1 FRET inh; recombinant SENP1, CyPet-SUMO1-YPet FRET cleavage; in the data active means inhibition mostly above about 35%, no sharp cut-off; inactive means mostly below about 32%
SENP1 kin conf: human SENP1 catalytic domain inhibitors, confirmation, biochemical, kinetic FRET, single concentration; shares compounds with SENP1 FRET inh; recombinant SENP1, CyPet-SUMO1-YPet FRET kinetic cleavage; inhibition, % at 10 µM; 520 compounds, 26% hits; in the data active means inhibition mostly above about 32%, no sharp cut-off; inactive means mostly below about 29%
Numbers stand for hits.

For O=C1CC(c2ccccc2)Cc2nc3nc(C(F)(F)F)nn3cc21 (centres undefined) the results were TPT1 inh inactive, SENP1 FRET inh 62.7, CSN inh inactive, HNF4A DNA FP inactive, Rpn11 inh inactive, SENP1 inh conf inactive and SENP1 kin conf inactive.
For CCOC(=O)/C(C#N)=C/c1ccc(OCC(=O)Nc2ccc(C)c(C)c2)c(OC)c1 the results were TPT1 inh inactive, SENP1 FRET inh inactive, CSN inh inactive, HNF4A DNA FP inactive and Rpn11 inh inactive.
O=C(CSc1nc(-c2ccccc2)cc(=O)[nH]1)Nc1ccc(F)c(F)c1 was read as TPT1 inh inactive, SENP1 FRET inh inactive, CSN inh inactive, HNF4A DNA FP inactive and Rpn11 inh inactive.
Cc1ccccc1NC(=O)c1cccc(C(=O)Nc2ccccc2C)n1 was read as TPT1 inh inactive, SENP1 FRET inh 37.6, CSN inh inactive, HNF4A DNA FP inactive, Rpn11 inh inactive, SENP1 inh conf inactive and SENP1 kin conf inactive.
For Nc1ccc2c(c1)-c1ccc(F)cc1C2=O the results were SENP1 FRET inh 82.1, CSN inh inactive, HNF4A DNA FP inactive, Rpn11 inh inactive, SENP1 inh conf 49.3 and SENP1 kin conf inactive.
Cc1ccc2cc3c(N)c(C(=O)N4CCOCC4)sc3nc2c1 was read as TPT1 inh inactive, SENP1 FRET inh 46.9, CSN inh inactive, HNF4A DNA FP inactive, Rpn11 inh inactive, SENP1 inh conf 40.1 and SENP1 kin conf inactive.
COc1ccc(-c2nnc(SCC(=O)NCc3cccs3)n2C)cc1 was read as TPT1 inh inactive, SENP1 FRET inh inactive, CSN inh inactive, HNF4A DNA FP inactive and Rpn11 inh inactive.
`CCN(CC(=O)NCc1ccc(Cl)cc1)C(=O)CCOc1ccc(C)cc1` gave TPT1 inh inactive, SENP1 FRET inh inactive, CSN inh inactive, HNF4A DNA FP inactive and Rpn11 inh inactive.
O=C(NCC1CCCO1)c1sc(=S)n2c1[nH]c(=O)c1ccc(C(=O)N3CCCCC3)cc12 (centres undefined) was read as TPT1 inh inactive, SENP1 FRET inh 30.6, CSN inh inactive, HNF4A DNA FP inactive, Rpn11 inh inactive, SENP1 inh conf 41.9 and SENP1 kin conf inactive.
For COc1ccc(/C=C2\Sc3ccc(C(=O)N4CCc5ccccc5C4)cc3N(C)C2=O)cc1 the results were TPT1 inh inactive.
COc1ccc(C2C(C(C)=O)=C(C)N=c3s/c(=C\c4ccco4)c(=O)n32)c(OC)c1 (centres undefined) was read as TPT1 inh inactive, SENP1 FRET inh 36.6, CSN inh inactive, HNF4A DNA FP inactive, Rpn11 inh inactive, SENP1 inh conf 40.8 and SENP1 kin conf 32.3.
CCOC(=O)C1(Cc2ccccc2)CCN(Cc2cc(OC)c3c(c2)OCO3)CC1 was read as TPT1 inh inactive, SENP1 FRET inh inactive, CSN inh inactive, HNF4A DNA FP inactive and Rpn11 inh inactive.
Cc1ccc(-c2nc3ncccn3c2Nc2ccc3c(c2)OCO3)o1 was read as TPT1 inh inactive, SENP1 FRET inh 42.5, CSN inh inactive, HNF4A DNA FP inactive, Rpn11 inh inactive, SENP1 inh conf inactive and SENP1 kin conf inactive.
For COc1ccc(C2C(C(C)=O)=C(C)N=c3s/c(=C\c4ccc5c(c4)OCO5)c(=O)n32)c(OC)c1 (centres undefined) the results were TPT1 inh inactive, SENP1 FRET inh inactive, CSN inh inactive, HNF4A DNA FP inactive and Rpn11 inh inactive.
`CC(C)C(C)(C#N)NC(=O)CSc1nc2scc(-c3ccc(F)cc3)c2c(=O)n1Cc1ccccc1` (centres undefined) gave TPT1 inh inactive, SENP1 FRET inh inactive, CSN inh inactive, HNF4A DNA FP inactive and Rpn11 inh inactive.

Screening data from PubChem BioAssay.
